Measurements published in PMC10765384 (Bioorganic chemistry, 2023).

Tests used:
[1] = system: HBV DNA replication in HepAD38 cells; assay: Anti-HBV activity, 7-day assay in HepAD38 cells; type: cell-based, hepatitis B virus; conditions: for fold increase of anti-HBV potency compared to GLP-26: HepAD38 EC50 relative to reference GLP-26; for EC50 / EC90: Hepatitis B virus, HePAD38, 168 h; for EC50: read-out: Anti-HBV activity EC50; for EC90: read-out: Anti-HBV activity EC90
[2] = Cytotoxicity, CellTiter 96 assay in PBM cells; type: cell-based, human; conditions: human, peripheral blood mononuclear (PBM) cells
In short: (§1)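 Colorimetric non-radioactive cell proliferation read-out (CellTiter 96). CC50 is the test compound concentration that inhibited cell growth by 50%.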

[3] = Cytotoxicity, CellTiter 96 assay in HepG2 cells; type: cell-based, human; conditions: human, hepatocellular carcinoma (HepG2) cells
In short: as §1

[4] = Cytotoxicity, CellTiter 96 assay in Vero cells; type: cell-based, African green monkey; conditions: African green monkey, kidney (Vero) cells
In short: as §1

[5] = Cytotoxicity, CellTiter 96 assay in CEM cells; type: cell-based, human; conditions: human, T lymphoblast (CEM) cells
In short: as §1

SMILES	fold increase of anti-HBV potency compared to GLP-26 [1]	EC50 [1]	EC90 [1]	CC50 [2]	CC50 [3]	CC50 [4]	CC50 [5]
C#CC(C)(C)NC(=O)C(=O)c1c(C)c(C(=O)Nc2ccc(F)c(F)c2)n(C)c1C [Compound 9a, N-(3,4-Difluorophenyl)-1,3,5-trimethyl-4-(2-((2-methylbut-3-yn-2-yl)amino)-2-oxoacetyl)-1H-pyrrole-2-carboxamide]	5–30 fold	0.00071 ± 0.00022 µM	0.0082 ± 0.0006 µM	64 ± 26 µM	91 ± 12 µM	> 100 µM	25 ± 2 µM
C#CCNC(=O)C(=O)c1c(C)c(C(=O)Nc2ccc(F)c(F)c2)n(CCC)c1C [Compound 5b, N-(3,4-Difluorophenyl)-3,5-dimethyl-4-(2-oxo-2-(prop-2-yn-1-ylamino)acetyl)-1-propyl-1H-pyrrole-2-carboxamide]		0.0091 ± 0.0037 µM	0.044 ± 0.021 µM	> 100 µM	> 100 µM	> 100 µM	> 100 µM
C#CC(C)(CC)NC(=O)C(=O)c1c(C)c(C(=O)Nc2ccc(F)c(F)c2)n(C)c1C (stereo not shown) [Compound 9b, N-(3,4-Difluorophenyl)-1,3,5-trimethyl-4-(2-(3-methylpent-1-yn-3-ylamino)-2-oxoacetyl)-1H-pyrrole-2-carboxamide]	5–30 fold	0.00015 ± 7e-05 µM	0.0068 ± 0.0034 µM	61 ± 43 µM	84 ± 11 µM	64 ± 16 µM	10 ± 3 µM
C#CCNC(=O)C(=O)c1c(C)c(C(=O)Nc2ccc(F)c(F)c2)n(CC#CCC)c1C [Compound 5i, N-(3,4-Difluorophenyl)-3,5-dimethyl-4-(2-oxo-2-(prop-2-yn-1-ylamino)acetyl)-1-(pent-2-yn-1-yl)-1H-pyrrole-2-carboxamide]		0.826 ± 0.172 µM	3.69 µM	> 100 µM	> 100 µM	> 100 µM	> 100 µM
C#CCNC(=O)C(=O)c1c(C)c(C(=O)Nc2ccc(F)c(F)c2)n(CC2CC2)c1C [Compound 5f, 1-(Cyclopropylmethyl)-N-(3,4-difluorophenyl)-3,5-dimethyl-4-(2-oxo-2-(prop-2-yn-1-ylamino)acetyl)-1H-pyrrole-2-carboxamide]		0.0522 ± 0.0271 µM	0.0522 ± 0.0271 µM	> 100 µM	> 100 µM	> 100 µM	> 100 µM
C#CC1(NC(=O)C(=O)c2c(C)c(C(=O)Nc3ccc(F)c(F)c3)n(C)c2C)CCCCC1 [Compound 9f, N-(3,4-Difluorophenyl)-4-(2-(1-ethynylcyclohexylamino)-2-oxoacetyl)-1,3,5-trimethyl-1H-pyrrole-2-carboxamide]	only a moderate improvement	0.0035 ± 0.0048 µM	0.0074 ± 0.0093 µM	23 ± 13 µM	42 ± 23 µM	43 µM	15 µM
C#CCn1c(C)c(C(=O)C(=O)NC(C#C)(CC)CC)c(C)c1C(=O)Nc1ccc(F)c(F)c1 [Compound 10b, N-(3,4-difluorophenyl)-4-(2-((3-ethylpent-1-yn-3-yl)amino)-2-oxoacetyl)-3,5-dimethyl-1-(prop-2-yn-1-yl)-1H-pyrrole-2-carboxamide]		0.0079 ± 0.0016 µM	0.06 ± 0.041 µM	53 ± 41 µM	72 ± 39 µM	> 100 µM	76 ± 17 µM
C#CC1(NC(=O)C(=O)c2c(C)c(C(=O)Nc3ccc(F)c(F)c3)n(C)c2C)CCC1 [Compound 9e, N-(3,4-Difluorophenyl)-4-(2-(1-ethynylcyclobutylamino)-2-oxoacetyl)-1,3,5-trimethyl-1H-pyrrole-2-carboxamide]	5–30 fold	0.0003 ± 0.0004 µM	0.0019 ± 0.0015 µM	> 100 µM	98 µM	> 100 µM	> 100 µM
C#CCNC(=O)C(=O)c1c(C)c(C(=O)Nc2ccc(F)c(F)c2)n(CC#CC)c1C [Compound 5h, 1-(But-2-yn-1-yl)-N-(3,4-difluorophenyl)-3,5-dimethyl-4-(2-oxo-2-(prop-2-yn-1-ylamino)acetyl)-1H-pyrrole-2-carboxamide]		0.0452 ± 0.0201 µM	0.395 ± 0.327 µM	> 100 µM	> 100 µM	> 100 µM	> 100 µM
C#CC1(NC(=O)C(=O)c2c(C)c(C(=O)Nc3ccc(F)c(F)c3)n(C)c2C)CC1 [Compound 9d, N-(3,4-Difluorophenyl)-4-(2-(1-ethynylcyclopropylamino)-2-oxoacetyl)-1,3,5-trimethyl-1H-pyrrole-2-carboxamide]	5–30 fold	0.0008 ± 0.0007 µM	0.0061 ± 0.0022 µM	> 100 µM	> 100 µM	> 100 µM	> 100 µM
C#CCNC(=O)C(=O)c1c(C)c(C(=O)Nc2ccc(F)c(F)c2)n(CCCC)c1C [Compound 5c, 1-Butyl-N-(3,4-difluorophenyl)-3,5-dimethyl-4-(2-oxo-2-(prop-2-yn-1-ylamino)acetyl)-1H-pyrrole-2-carboxamide]		0.0874 ± 0.0037 µM	0.556 ± 0.147 µM	> 100 µM	> 100 µM	> 100 µM	> 100 µM
C#CCNC(=O)C(=O)c1c(C)c(C(=O)Nc2ccc(F)c(F)c2)n(CC)c1C [Compound 5a, N-(3,4-Difluorophenyl)-1-ethyl-3,5-dimethyl-4-(2-oxo-2-(prop-2-yn-1-ylamino)acetyl)-1H-pyrrole-2-carboxamide]		0.0071 ± 0.0062 µM	0.0494 ± 0.0129 µM	> 100 µM	> 100 µM	> 100 µM	> 100 µM
C#CCNC(=O)C(=O)c1c(C)c(C(=O)Nc2ccc(F)c(F)c2)n(C2CC2)c1C [Compound 5e, 1-Cyclopropyl-N-(3,4-difluorophenyl)-3,5-dimethyl-4-(2-oxo-2-(prop-2-yn-1-ylamino)acetyl)-1H-pyrrole-2-carboxamide]		0.0075 ± 0.0078 µM	0.0415 ± 0.012 µM	> 100 µM	> 100 µM	> 100 µM	> 100 µM
C#CC(CC)(CC)NC(=O)C(=O)c1c(C)c(C(=O)Nc2ccc(F)c(F)c2)n(C)c1C [Compound 9c, N-(3,4-Difluorophenyl)-4-(2-(3-ethylpent-1-yn-3-ylamino)-2-oxoacetyl)-1,3,5-trimethyl-1H-pyrrole-2-carboxamide]	5–30 fold	0.0005 ± 0.0003 µM	0.0046 ± 0.0023 µM	26 ± 14 µM	44 ± 35 µM	42 µM	16 µM
C#CCNC(=O)C(=O)c1c(C)c(C(=O)Nc2ccc(F)c(F)c2)n(CC#C)c1C [Compound 5g, N-(3,4-Difluorophenyl)-3,5-dimethyl-4-(2-oxo-2-(prop-2-yn-1-ylamino)acetyl)-1-(prop-2-yn-1-yl)-1H-pyrrole-2-carboxamide]	> 5 fold	0.00088 ± 0.00043 µM	0.0103 ± 0.006 µM	> 100 µM	> 100 µM	> 100 µM	> 100 µM
C#CCNC(=O)C(=O)c1c(C)c(C(=O)Nc2ccc(F)c(F)c2)n(CC=C)c1C [Compound 5d, 1-Allyl-N-(3,4-difluorophenyl)-3,5-dimethyl-4-(2-oxo-2-(prop-2-yn-1-ylamino)acetyl)-1H-pyrrole-2-carboxamide]		0.003 ± 0.0014 µM	0.128 ± 0.15 µM	> 100 µM	> 100 µM	> 100 µM	> 100 µM
C#CCNC(=O)C(=O)c1c(C)c(C(=O)Nc2ccc(F)c(F)c2)n(Cc2ccccc2)c1C [Compound 5j, 1-Benzyl-N-(3,4-difluorophenyl)-3,5-dimethyl-4-(2-oxo-2-(prop-2-yn-1-ylamino)acetyl)-1H-pyrrole-2-carboxamide]		2.52 µM	> 10 µM	> 100 µM	> 100 µM	> 100 µM	> 100 µM
